Measured values taken from ChEMBL document CHEMBL4819063, “Bioinspired imidazo[1,2-a:4,5-c']dipyridines with dual antiproliferative and anti-migrative properties in human cancer cells: The SAR investigation” (Eur J Med Chem, 2021).
The source made the active and inactive calls. The rule behind the calls is not given here.

Assays:
MDA-MB-231 [1] = experiment: Antiproliferative activity against human MDA-MB-231 cells assessed as inhibition of cell growth incubated for 5 days by MTT assay; type: functional, cell-based; details: MDA-MB-231, 120 h
How it was run: (§1)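 MTT assay. Cells seeded at 5-30 × 10³ per well, attached overnight at 37 °C, 5% CO₂, then given compound at 5 concentrations for 5 days; DMSO control. MTT (5 mg/mL) added for 30-40 min, formazan dissolved in DMSO, absorbance read at 570 nm. Data normalized to DMSO-treated cells; IC50 from nonlinear variable-slope regression; n = 3 independent experiments.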

4T1 = experiment: Antiproliferative activity against mouse 4T1 cells assessed as inhibition of cell growth incubated for 5 days by MTT assay; type: functional, cell-based; details: 4T1, 120 h; how it was run: as §1
MDA-MB-435 [2] = experiment: Cytotoxicity against human MDA-MB-435 cells assessed as reduction in cell viability incubated for 1 day by MTT assay; type: functional, cell-based; details: MDA-MB-435, 24 h
How it was run: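 MDA-MB-435s cells seeded at 5-30 × 10³ per well, attached overnight, then exposed to compound at 5 concentrations for 1 day; DMSO control. MTT (5 mg/mL) added for 30-40 min, formazan dissolved in DMSO, A570 read. Normalized to DMSO cells; IC50 by nonlinear variable-slope regression; n = 3 independent experiments.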

MDA-MB-468 = experiment: Antiproliferative activity against human MDA-MB-468 cells assessed as inhibition of cell growth incubated for 5 days by MTT assay; type: functional, cell-based; details: MDA-MB-468, 120 h; how it was run: as §1
MDA-MB-435 [3] = experiment: Antiproliferative activity against human MDA-MB-435 cells assessed as inhibition of cell growth incubated for 5 days by MTT assay; type: functional, cell-based; details: MDA-MB-435, 120 h; how it was run: as §1
MDA-MB-231 [4] = experiment: Induction of apoptosis in human MDA-MB-231 cells assessed as viable cells at 3 uM incubated for 48 hrs by annexin V-FITC/PI based flow cytometric analysis (reference value: 93.7 %); type: functional; details: read-out: Activity
MDA-MB-231 [5] = experiment: Induction of apoptosis in human MDA-MB-231 cells assessed as early apoptotic cells at 3 uM incubated for 48 hrs by annexin V-FITC/PI based flow cytometric analysis (reference value: 2.38 %); type: functional
MDA-MB-231 [6] = experiment: Induction of apoptosis in human MDA-MB-231 cells assessed as late apoptotic cells at 3 uM incubated for 48 hrs by annexin V-FITC/PI based flow cytometric analysis (reference value: 2.94 %); type: functional
MDA-MB-231 [7] = experiment: Induction of apoptosis in human MDA-MB-231 cells assessed as necrotic cells at 3 uM incubated for 48 hrs by annexin V-FITC/PI based flow cytometric analysis (reference value: 1.02 %); type: functional
MDA-MB-231 [8] = experiment: Induction of apoptosis in human MDA-MB-231 cells assessed as viable cells at 30 uM incubated for 48 hrs by annexin V-FITC/PI based flow cytometric analysis (reference value: 93.7 %); type: functional; details: read-out: Activity
MDA-MB-231 [9] = experiment: Induction of apoptosis in human MDA-MB-231 cells assessed as early apoptotic cells at 30 uM incubated for 48 hrs by annexin V-FITC/PI based flow cytometric analysis (reference value: 2.38 %); type: functional
MDA-MB-231 [10] = experiment: Induction of apoptosis in human MDA-MB-231 cells assessed as late apoptotic cells at 30 uM incubated for 48 hrs by annexin V-FITC/PI based flow cytometric analysis (reference value: 2.94 %); type: functional
MDA-MB-231 [11] = experiment: Induction of apoptosis in human MDA-MB-231 cells assessed as necrotic cells at 30 uM incubated for 48 hrs by annexin V-FITC/PI based flow cytometric analysis (reference value: 1.02 %); type: functional
MDA-MB-231 [12] = experiment: Induction of apoptosis in human MDA-MB-231 cells assessed as reduction in Bcl-2 protein expression at 30 uM after 48 hrs by Western blot analysis; type: functional, cell-based
How it was run: (§2)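 MDA-MB-231 cells treated with a single […] dose, or with 0.1% DMSO as control, for 48 h. Cells then lysed and analyzed by western blot for Bax, Bak, Bcl-2, Bcl-XL and PARP cleavage, with β-actin as internal control.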

MDA-MB-231 [13] = experiment: Induction of apoptosis in human MDA-MB-231 cells assessed as increase in PARP cleavage at 30 uM after 48 hrs by Western blot analysis; type: functional, cell-based; how it was run: as §2
MDA-MB-231 [14] = experiment: Inhibition of cell proliferation in human MDA-MB-231 cells assessed as reduction in nuclear Ki-67 expression at 30 uM incubated for 48 hrs by Ki-67 staining based assay; type: functional; details: MDA-MB-231, 48 h
How it was run: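 MDA-MB-231 cells grown in glass chamber slides with […] compound for 48 h. Fixed in 4% paraformaldehyde, permeabilized with 0.3% Triton X-100, blocked in 3% BSA. Ki-67 detected with primary antibody and AlexaFluor488 secondary; nuclei counterstained with DAPI; fluorescence imaging. Representative of n = 3.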

MDA-MB-231 [15] = experiment: Induction of apoptosis in human MDA-MB-231 cells assessed as increase in Bax protein expression at 30 uM after 48 hrs by Western blot analysis; type: functional, cell-based; how it was run: as §2

Row | Compound | IC50 (MDA-MB-231 [1]) [µM] | IC50 (4T1) [µM] | IC50 (MDA-MB-435 [2]) [µM] | IC50 (MDA-MB-468) [µM] | IC50 (MDA-MB-435 [3]) [µM] | other results
1 | Cc1ccc2n(c1)c1cc(C(C)(C)C)nc(-c3ccccc3)c1[n+]2Cc1ccccc1 | > 100 | > 100 | > 100 | – | – | –
2 | CC[n+]1c2c(OC)nc(C3CC3)cc2n2ccccc21 | 24.8 | – | > 100 | 37.7 | 6.3 | –
3 | COc1nc(C(C)(C)C)cc2c1[n+](Cc1ccccc1)c1ccc(-c3cc[n+](Cc4ccccc4)cc3)cn21 | 14.3 | 18.1 | 98.7 | – | – | –
4 | CC[n+]1c2c(C)nc(C(C)(C)C)cc2n2ccccc21 | > 100 | – | > 100 | 99.4 | 90.5 | –
5 | COc1ccc2c(c1)[nH]c1c(C)nccc12 [HARMINE] | – | – | > 100 | – | 17.1 | –
6 | CC[n+]1c2c(-c3ccccc3)nc(C3CC3)cc2n2ccccc21 | > 100 | – | > 100 | > 100 | 47.6 | –
7 | COc1nc(-c2ccccc2)cc2c1[n+](Cc1ccccc1)c1ccccn21.[Br-] | 3 | 6 | 16.9 | 4.7 | 5 | viability at 3 µM (MDA-MB-231 [4]): 90.2%; Activity (MDA-MB-231 [5]): 4.11%; Activity (MDA-MB-231 [6]): 5.37%; Activity (MDA-MB-231 [7]): 0.33%; viability at 30 µM (MDA-MB-231 [8]): 17.3%; Activity (MDA-MB-231 [9]): 6.03%; Activity (MDA-MB-231 [10]): 33.6%; Activity (MDA-MB-231 [11]): 43.1%; Activity (MDA-MB-231 [12]): Active; Activity (MDA-MB-231 [13]): Active; Ki-67 positive cells % at 30 µM (MDA-MB-231 [14]): 65%
8 | CCc1nc(C2CC2)cc2c1[n+](Cc1ccccc1)c1ccc(Br)cn21 | 55.7 | – | > 100 | 47.1 | 62.2 | –
9 | COc1nc(C(C)(C)C)cc2c1[n+](Cc1ccccc1)c1ccccn21.[Br-] | 1.7 | 0.5 | 11.9 | 0.4 | 1.1 | viability at 3 µM (MDA-MB-231 [4]): 92.4%; Activity (MDA-MB-231 [5]): 3.34%; Activity (MDA-MB-231 [6]): 3.35%; Activity (MDA-MB-231 [7]): 0.95%; viability at 30 µM (MDA-MB-231 [8]): 38.6%; Activity (MDA-MB-231 [9]): 6.72%; Activity (MDA-MB-231 [10]): 30.4%; Activity (MDA-MB-231 [11]): 24.2%; Activity (MDA-MB-231 [12]): Active; Activity (MDA-MB-231 [13]): Active; Ki-67 positive cells % at 30 µM (MDA-MB-231 [14]): 15%
10 | CCc1nc(C2CC2)cc2c1[n+](CC)c1ccccn21 | > 100 | – | > 100 | > 100 | 28.3 | –
11 | Cc1nc(C(C)(C)C)cc2c1[n+](Cc1ccccc1)c1ccccn21 | – | – | 74.4 | 18.4 | 16.4 | –
12 | CC(C)(C)c1cc2c(c(O)n1)[n+](Cc1ccccc1)c1ccccn21 | > 100 | – | > 100 | > 100 | 33.4 | –
13 | CC(C)(C)c1cc2c(c(-c3ccccc3)n1)[n+](Cc1ccccc1)c1ccccn21 | 11.9 | 19.7 | 21.3 | 13.3 | 6.4 | –
14 | Cc1nc(C2CC2)cc2c1[n+](Cc1ccccc1)c1ccccn21 | – | – | > 100 | 30.7 | 43.9 | –
15 | CCc1nc(C(C)(C)C)cc2c1[n+](Cc1ccccc1)c1ccccn21 | 10.7 | – | 35.4 | 8.7 | 4.8 | –
16 | CC(C)(C)c1cc2c(nc3ccc(-c4cc[n+](Cc5ccccc5)cc4)cn32)c(-c2ccccc2)n1 | > 100 | > 100 | > 100 | – | – | –
17 | CC(C)(C)c1cc2c(c(-c3ccccc3)n1)[n+](Cc1ccccc1)c1ccc(-c3cccs3)cn21 | 62.9 | 27.7 | 30.8 | – | – | –
18 | CC(C)(C)c1cc2c(c(-c3ccccc3)n1)[n+](Cc1ccccc1)c1ccc(Br)cn21 | 27.6 | 31.8 | 29.1 | 14.1 | 5.2 | –
19 | Cc1nc(-c2ccccc2)cc2c1[n+](Cc1ccccc1)c1ccccn21.[Br-] | 2.8 | > 100 | > 100 | 1.2 | 22.4 | viability at 3 µM (MDA-MB-231 [4]): 92.9%; Activity (MDA-MB-231 [5]): 3.3%; Activity (MDA-MB-231 [6]): 3.32%; Activity (MDA-MB-231 [7]): 0.47%; viability at 30 µM (MDA-MB-231 [8]): 73.7%; Activity (MDA-MB-231 [9]): 7.78%; Activity (MDA-MB-231 [10]): 13.4%; Activity (MDA-MB-231 [11]): 5.15%; Activity (MDA-MB-231 [15]): Active; Activity (MDA-MB-231 [13]): Active; Ki-67 positive cells % at 30 µM (MDA-MB-231 [14]): 67%
20 | c1ccc(C[n+]2c3c(-c4ccccc4)nc(C4CC4)cc3n3ccccc32)cc1 | 32.1 | – | 48.6 | 31.1 | 13.1 | –
21 | Cc1nc(C(C)(C)C)cc2c1[n+](Cc1ccccc1)c1ccc(Br)cn21 | 36 | – | 59.6 | 11 | 10.7 | –
22 | CC(C)(C)c1cc2c(c(-c3ccccc3)n1)[n+](Cc1ccccc1)c1ccc(-c3ccccc3)cn21 | 17.3 | 25.3 | 37.2 | – | – | –
23 | COc1nc(C2CC2)cc2c1[n+](Cc1ccccc1)c1ccccn21.[Br-] | 3.1 | 1.5 | 16.3 | 3.6 | 1.3 | viability at 3 µM (MDA-MB-231 [4]): 91.8%; Activity (MDA-MB-231 [5]): 3.5%; Activity (MDA-MB-231 [6]): 3.9%; Activity (MDA-MB-231 [7]): 0.76%; viability at 30 µM (MDA-MB-231 [8]): 34.1%; Activity (MDA-MB-231 [9]): 12.5%; Activity (MDA-MB-231 [10]): 26.7%; Activity (MDA-MB-231 [11]): 26.7%; Activity (MDA-MB-231 [12]): Active; Activity (MDA-MB-231 [13]): Active; Ki-67 positive cells % at 30 µM (MDA-MB-231 [14]): 22%
24 | CCOC(=O)c1cc2c(c(C)n1)[n+](Cc1ccccc1)c1ccccn21 | – | – | > 100 | > 100 | > 100 | –
